Most compounds without a hit are left out; they make up all but 2.5% or so of the library.
SR-BI DiI inh = mouse SR-BI HDL lipid transfer inhibition. ldlA[mSR-BI] CHO cells, DiI-HDL uptake fluorescence, 3 h. 320,000 tested, 0.96% active. inhibition, % at 12.5 µM. AID 488896;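 active = mean replicate inhibition of at least 70% and a set share of replicates each scoring 70 or more; inconclusive = meets just one of the two criteria; inactive = fails both criteria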
Target sequence (Q61009 whole entry, looked up): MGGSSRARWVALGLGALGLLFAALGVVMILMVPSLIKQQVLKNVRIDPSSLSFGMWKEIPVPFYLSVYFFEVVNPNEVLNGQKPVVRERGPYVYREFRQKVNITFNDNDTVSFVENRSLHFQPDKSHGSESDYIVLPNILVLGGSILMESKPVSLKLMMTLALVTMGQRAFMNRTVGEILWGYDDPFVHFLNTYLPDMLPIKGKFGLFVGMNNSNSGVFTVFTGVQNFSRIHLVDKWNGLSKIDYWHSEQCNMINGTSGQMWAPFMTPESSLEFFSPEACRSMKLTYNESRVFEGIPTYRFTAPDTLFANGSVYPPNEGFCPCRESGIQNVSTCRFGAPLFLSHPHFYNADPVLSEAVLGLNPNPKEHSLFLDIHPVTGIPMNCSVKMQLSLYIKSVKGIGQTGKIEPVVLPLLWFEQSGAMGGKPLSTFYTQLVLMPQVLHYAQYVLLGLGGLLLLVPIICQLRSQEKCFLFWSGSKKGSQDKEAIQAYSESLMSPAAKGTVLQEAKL
SR-BI DiI-HDL act = activators of SR-BI mediated HDL lipid uptake; activation, % at 12.5 µM; 320,000 tested, 0.096% active; CHO ldlA[mSR-BI] cells, DiI-HDL uptake fluorescence, 3 h; 100 = double the neutral-control signal;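 active = mean replicate activation of at least 60% and every replicate at or above 60%; inconclusive = mean or all-replicate condition met, but not both; inactive = mean below 60% and not all replicates reaching 60%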
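System: CHO ldlA[mSR-BI] cells / Medium: HEPES-buffered (25 mM, pH 7.4) F12 plus 0.5% BSA / Probe or stimulus: labelled HDL, 10 µg/mL / Doses: single compound concentration, delivered by pin transfer / Schedule: 3 h, 37 °C / Measured by: DiI fluorescence, bottom read / Measure: cell-associated DiI fluorescence as measure of HDL uptake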
Vif imaging = HIV Vif inhibition. HEK293T cells, Vif self-association by quenched fluorescence, imaging, 24 h. inhibition, % at 7.49 µM. 340,000 tested, 0.35% active. AID 602346; in the data active = inhibition above about 50%, passing the limit was not always enough; inconclusive = no clear call, values can overlap the other calls; inactive = below about 31%
SMARCA2 activ = activators of SMARCA2 function | MG213 cells, MMTV-luciferase reporter, dexamethasone, overnight | activation, % at 9.1 µM | 370,000 tested, 1% active; in the data active = activation above about 7.8%
TAG inh = reduces triacylglycerol accumulation in H9c2 cells; Nile Red lipid (TAG) fluorescence; cells loaded with 200 µM oleic acid; inhibition, % at 12.5 µM; 230,000 tested, 0.66% active; AID 651582;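 active = pattern-corrected inhibition of lipid staining of at least 50% with the nuclear-stain viability signal not falling by more than 50%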
SMARCA2 act conf = SMARCA2 activation, confirmation screen | shares compounds with SMARCA2 activ | MG213 cells, MMTV-luciferase with dexamethasone, luminescence, overnight; MG213 cells expressing E1A, Rb sequestered; DMSO wells 0%, reference activator 100% | activation, % at 9.1 µM | 3,500 tested, 30% active | AID 652260;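 active = activation above its plate's cutoff, the mean activation of tested wells plus 3 SD, cut at about 7.9% in these data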
GAL4-VP16 Luc = GAL4-VP16 reporter activation counter-screen | shares compounds with SMARCA2 activ | HEK293 GAL4-VP16 pG5luc reporter, luciferase luminescence; scaled: DMSO wells 0%, SAHA wells 100% | AID 686939 | activation, % at 9.1 µM | 3,500 tested, 41% active;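 active = activation above the solvent-only control well mean plus 3 SD, averaged across control plates, cut at about 5.2% in these data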
Each line names hits and unclear results; the compound was inactive in the other large screens (follow-up assays come after a bar, where shown).

COc1ccc(COC(=O)N/N=C/c2cccs2)cc1	SMARCA2 activ 9.3 (no result: TAG inh) | SMARCA2 act conf inactive | GAL4-VP16 Luc inactive
CCCCn1cnc2c(c(-c3ccccc3)c(-c3ccccc3)n2Cc2ccco2)c1=N	none (no result: SR-BI DiI inh, SR-BI DiI-HDL act)
CCCc1nc(SCC(=O)c2ccc(F)cc2)c2ccccc2n1	SMARCA2 activ 8.3 | SMARCA2 act conf inactive | GAL4-VP16 Luc inactive
CC1(C(=O)NS(=O)(=O)c2ccccc2C(F)(F)F)CCN1C(=O)CCc1cccs1 (stereo not given)	SMARCA2 activ 8.7 (no result: SR-BI DiI inh, SR-BI DiI-HDL act) | SMARCA2 act conf inactive | GAL4-VP16 Luc inactive
O=C1NC(c2ccccc2Br)=N/C1=C\c1ccco1	SMARCA2 activ 14 | SMARCA2 act conf 9.6 | GAL4-VP16 Luc 7.3
COc1cc2c(cc1NC(=O)CSc1nnc(-c3cccc(Cl)c3)n1-c1ccccc1)oc1ccccc12	none (no result: SR-BI DiI inh, SR-BI DiI-HDL act, Vif imaging, TAG inh)
CCNC(=S)NNC(=O)c1ccccc1Cl	SMARCA2 activ 8.2 (no result: TAG inh) | SMARCA2 act conf inactive | GAL4-VP16 Luc inactive
CN(C)CCNC(=O)c1cccc2nc3cccc(F)c3nc12	SMARCA2 activ 51.8 | SMARCA2 act conf 194.0 | GAL4-VP16 Luc 14.1
COCCN1Cc2cc(C(=O)OC)c3c(c2C1=O)c1cc(OC)ccc1n3S(=O)(=O)c1ccc(C)cc1	none (no result: SR-BI DiI inh, SR-BI DiI-HDL act, Vif imaging, TAG inh)
O=[N+]([O-])c1ccc(SCCc2ccccn2)cc1	SMARCA2 activ 12 | SMARCA2 act conf inactive | GAL4-VP16 Luc inactive
COc1cccc(CNC(=O)[C@H]2CCCN2C(=O)[C@H]2CCCN2C(=O)c2ccc(C)cc2)c1	none (no result: SR-BI DiI inh, SR-BI DiI-HDL act, Vif imaging, TAG inh)
CN(C)c1ccc(NC(=O)Nc2ccc3c(c2)nnn3C)cc1	SMARCA2 activ 20 | SMARCA2 act conf 11 | GAL4-VP16 Luc 6.1
CSc1cccc(N2CC(C(=O)Nc3ccccc3N3CCCC3)CC2=O)c1 (stereo not given)	none
CC(C)(C)OC(=O)N/N=C/c1ccc(Br)cc1	SMARCA2 activ 8.2 | SMARCA2 act conf 8.3 | GAL4-VP16 Luc 10
Cc1ccc(S(=O)(=O)N(C)c2cccc3c2S(=O)(=O)N([C@H](C)c2ccccc2)C[C@@H](COCc2ccccc2)O3)cc1	none (no result: SR-BI DiI inh, SR-BI DiI-HDL act, Vif imaging, TAG inh)
COc1ccc(C)cc1NC(=O)c1cnc2n(c1=O)CCS2	SMARCA2 activ 9.8 (no result: TAG inh) | SMARCA2 act conf inactive | GAL4-VP16 Luc inactive
CCOC(=O)N1CCN(C(=S)NC(=O)c2ccc(Br)cc2)CC1	none
C[C@@H]1ON(C)[C@H]2C[C@H]3c4[nH]c5cccc(-c6cccc(F)c6)c5c4CCN3C(=O)[C@@H]12	none (no result: SR-BI DiI inh, SR-BI DiI-HDL act, Vif imaging, TAG inh)
Cc1nnc2nc(N)[nH]n2c1=O	none (no result: SR-BI DiI inh, SR-BI DiI-HDL act, Vif imaging, TAG inh)
Cc1[nH]c2ccccc2c1/C=N/NC(=O)c1ccc(N)cc1	SMARCA2 activ 9.3 (no result: TAG inh) | SMARCA2 act conf inactive | GAL4-VP16 Luc inactive
Cc1ccc(CN2CCN(c3ccccn3)CC2)s1	SMARCA2 activ 9.6 (no result: TAG inh) | SMARCA2 act conf inactive | GAL4-VP16 Luc inactive
Cc1ccc(OCC(=O)O/N=C(\N)c2ccccn2)cc1	none
CCN1CCCC1CNC(=O)c1ccc2c(c1)NC(=O)/C(=C\c1ccc(OC)c(OC)c1)S2 (stereo not given)	SMARCA2 activ 8.6 (no result: TAG inh) | SMARCA2 act conf 12 | GAL4-VP16 Luc inactive
CCN1CCCCC(NC(=O)c2ccccc2OC)C1=O (stereo not given)	none (no result: SR-BI DiI inh, SR-BI DiI-HDL act, Vif imaging, TAG inh)
CN(C)c1ccc(NC(=O)Nc2cccc(Cl)c2)cc1	SMARCA2 activ 9.7 (no result: TAG inh) | SMARCA2 act conf inactive | GAL4-VP16 Luc 15
CC(CN1C(C)CCCC1C)OC(=O)c1ccccc1F (stereo not given)	SMARCA2 activ 9.2 (no result: TAG inh) | SMARCA2 act conf inactive | GAL4-VP16 Luc inactive
O=C(c1ccc(Cl)c([N+](=O)[O-])c1)N(Cc1cccc(Cl)c1)C1CCS(=O)(=O)C1 (stereo not given)	SMARCA2 activ 10 (no result: Vif imaging, TAG inh) | SMARCA2 act conf inactive | GAL4-VP16 Luc inactive
CCN(CC)S(=O)(=O)c1ccc(N2CCOCC2)c(NS(=O)(=O)c2ccc(Cl)s2)c1	none (no result: SR-BI DiI inh, SR-BI DiI-HDL act, Vif imaging)
S=C1NCN(Cc2ccccc2)CN1	none
